From ChEMBL document CHEMBL4715934, “Discovery of Imidazopyridines as Potent Inhibitors of Indoleamine 2,3-Dioxygenase 1 for Cancer Immunotherapy” (ACS Med Chem Lett, 2021)
One block for each compound: values may come before it.

Experiments:
[1] = target: T1, Indoleamine 2,3-dioxygenase 1 (Homo sapiens, UniProt P14902); test: Inhibition of IDO1 in recombinant IFN-gamma induced human HeLa cells incubated for 18 hrs by fluorescence microplate reader assay
Summary of the method: (§1)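 HeLa (human) or M109 (murine) cells induced with IFNγ to express IDO1, then cellular IDO1 activity measured; values are the average of N = 2 unless noted.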

[2] = Metabolic stability in mouse liver microsomes assessed as parent compound remaining at 0.5 uM after 10 mins; type: ADME, Microsome; details: read-out: Stabilty
Summary of the method: (§2)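 Parent compound at 0.5 μM incubated 10 min with 1 mg/mL human, mouse or rat liver microsomes; fraction of parent remaining reported; average of N = 2 unless noted.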

[3] = Metabolic stability in human liver microsomes assessed as parent compound remaining at 0.5 uM after 10 mins; type: ADME, Microsome; details: read-out: Stabilty; summary of the method: as §2
[4] = target: Indoleamine 2,3-dioxygenase 1 (Mus musculus, UniProt P28776); test: Inhibition of IDO1 in recombinant IFN-gamma induced mouse M109 cells incubated for 18 hrs by fluorescence microplate reader assay; type: cell-based; summary of the method: as §1
Chain of Indoleamine 2,3-dioxygenase 1 (Mus musculus, UniProt P28776) (P28776 whole entry): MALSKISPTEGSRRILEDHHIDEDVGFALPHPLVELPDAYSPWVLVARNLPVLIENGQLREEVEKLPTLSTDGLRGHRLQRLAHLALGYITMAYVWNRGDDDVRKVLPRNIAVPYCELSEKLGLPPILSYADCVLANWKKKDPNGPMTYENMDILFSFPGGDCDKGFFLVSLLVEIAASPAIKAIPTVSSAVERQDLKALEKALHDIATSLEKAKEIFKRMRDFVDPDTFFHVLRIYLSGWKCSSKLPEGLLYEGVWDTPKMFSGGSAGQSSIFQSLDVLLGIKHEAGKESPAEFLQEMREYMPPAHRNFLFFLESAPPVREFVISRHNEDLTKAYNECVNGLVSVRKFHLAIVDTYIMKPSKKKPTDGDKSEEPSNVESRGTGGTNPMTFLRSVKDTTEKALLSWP

[5] = Metabolic stability in rat liver microsomes assessed as parent compound remaining at 0.5 uM after 10 mins; type: ADME, Microsome; details: read-out: Stabilty; summary of the method: as §2
[6] = target: T1, Indoleamine 2,3-dioxygenase 1; test: Inhibition of IDO1 in IFN-gamma/LPS induced human whole blood assessed as tryptophan/kynurenine level measured after 18 hrs by RapidFire mass spectrometry; type: tissue-based
[7] = Metabolic stability assessed as mouse CYP-mediated metabolism by measuring half life; type: ADME
[8] = Permeability at pH 7.4 by PAMPA; type: ADME; details: read-out: permeability
[9] = Metabolic stability assessed as dog CYP-mediated metabolism by measuring half life; type: ADME, Canis lupus familiaris
[10] = Metabolic stability assessed as human CYP-mediated metabolism by measuring half life; type: ADME
[11] = target: Cytochrome P450 2C9 (Homo sapiens, UniProt P11712); test: Inhibition of recombinant human CYP2C9; type: ADME
Chain of Cytochrome P450 2C9 (P11712 whole entry): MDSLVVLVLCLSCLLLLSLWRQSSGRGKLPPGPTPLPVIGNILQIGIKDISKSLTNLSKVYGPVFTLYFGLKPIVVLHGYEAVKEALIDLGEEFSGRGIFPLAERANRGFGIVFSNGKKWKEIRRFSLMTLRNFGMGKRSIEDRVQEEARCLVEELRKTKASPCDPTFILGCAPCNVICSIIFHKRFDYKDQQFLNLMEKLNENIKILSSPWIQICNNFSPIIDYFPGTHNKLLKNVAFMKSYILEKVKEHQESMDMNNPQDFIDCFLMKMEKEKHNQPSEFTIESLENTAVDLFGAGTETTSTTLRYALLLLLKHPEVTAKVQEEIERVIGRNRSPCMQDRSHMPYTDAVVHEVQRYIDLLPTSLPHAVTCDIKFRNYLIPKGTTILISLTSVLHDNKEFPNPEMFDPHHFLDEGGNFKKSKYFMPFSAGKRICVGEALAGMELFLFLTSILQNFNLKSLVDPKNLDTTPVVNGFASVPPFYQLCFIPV

[12] = Permeability across basolateral to apical side in human Caco2 cells; type: ADME, cell-based; details: Caco-2, read-out: permeability
[13] = Metabolic stability assessed as rat UGT -mediated metabolism by measuring half life; type: ADME
[14] = Metabolic stability assessed as rat CYP-mediated metabolism by measuring half life; type: ADME
[15] = Metabolic stability assessed as mouse UGT -mediated metabolism by measuring half life; type: ADME
[16] = Metabolic stability assessed as cynomolgus monkey CYP-mediated metabolism by measuring half life; type: ADME, Macaca fascicularis
[17] = Metabolic stability assessed as dog UGT -mediated metabolism by measuring half life; type: ADME, Canis lupus familiaris
[18] = Permeability across apical to basolateral side in human Caco2 cells; type: ADME, cell-based; details: Caco-2, read-out: permeability
[19] = target: Cytochrome P450 2C19 (Homo sapiens, UniProt P33261); test: Inhibition of recombinant human CYP2C19; type: ADME
Chain of Cytochrome P450 2C19 (P33261 whole entry): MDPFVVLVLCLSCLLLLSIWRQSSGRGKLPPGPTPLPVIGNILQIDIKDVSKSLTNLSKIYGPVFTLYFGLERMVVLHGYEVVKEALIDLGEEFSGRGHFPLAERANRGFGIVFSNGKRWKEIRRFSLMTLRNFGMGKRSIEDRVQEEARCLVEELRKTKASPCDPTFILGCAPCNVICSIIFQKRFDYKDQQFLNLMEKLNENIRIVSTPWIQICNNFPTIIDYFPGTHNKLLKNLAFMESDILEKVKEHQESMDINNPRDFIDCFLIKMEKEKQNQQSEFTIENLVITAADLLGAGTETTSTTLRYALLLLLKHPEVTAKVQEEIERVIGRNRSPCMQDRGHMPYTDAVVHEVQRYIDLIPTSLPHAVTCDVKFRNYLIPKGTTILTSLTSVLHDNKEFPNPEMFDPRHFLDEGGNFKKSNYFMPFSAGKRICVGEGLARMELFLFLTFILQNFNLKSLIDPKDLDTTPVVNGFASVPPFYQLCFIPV

[20] = target: Cytochrome P450 2D6 (Homo sapiens, UniProt P10635); test: Inhibition of recombinant human CYP2D6; type: ADME
Chain of Cytochrome P450 2D6 (P10635 whole entry): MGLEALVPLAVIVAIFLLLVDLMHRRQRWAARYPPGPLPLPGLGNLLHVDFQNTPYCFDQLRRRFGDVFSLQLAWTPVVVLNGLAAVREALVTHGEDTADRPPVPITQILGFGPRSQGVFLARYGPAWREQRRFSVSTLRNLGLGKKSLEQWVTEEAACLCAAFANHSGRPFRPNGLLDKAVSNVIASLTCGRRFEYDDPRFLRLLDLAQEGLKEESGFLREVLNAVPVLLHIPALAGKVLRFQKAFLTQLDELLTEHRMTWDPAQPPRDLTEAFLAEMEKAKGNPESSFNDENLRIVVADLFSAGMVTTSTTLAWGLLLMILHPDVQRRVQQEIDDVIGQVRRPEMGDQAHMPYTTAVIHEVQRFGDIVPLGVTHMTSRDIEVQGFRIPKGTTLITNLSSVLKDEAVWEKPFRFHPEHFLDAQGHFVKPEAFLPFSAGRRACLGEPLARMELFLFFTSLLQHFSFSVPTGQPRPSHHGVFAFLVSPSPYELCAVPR

[21] = Metabolic stability assessed as cynomolgus monkey UGT -mediated metabolism by measuring half life; type: ADME, Macaca fascicularis
[22] = Permeability at pH 5.5 by PAMPA; type: ADME; details: read-out: permeability
[23] = target: T2, Cytochrome P450 2C8 (Homo sapiens, UniProt P10632); test: Inhibition of recombinant human CYP2C8; type: ADME
T2 sequence (P10632 whole entry): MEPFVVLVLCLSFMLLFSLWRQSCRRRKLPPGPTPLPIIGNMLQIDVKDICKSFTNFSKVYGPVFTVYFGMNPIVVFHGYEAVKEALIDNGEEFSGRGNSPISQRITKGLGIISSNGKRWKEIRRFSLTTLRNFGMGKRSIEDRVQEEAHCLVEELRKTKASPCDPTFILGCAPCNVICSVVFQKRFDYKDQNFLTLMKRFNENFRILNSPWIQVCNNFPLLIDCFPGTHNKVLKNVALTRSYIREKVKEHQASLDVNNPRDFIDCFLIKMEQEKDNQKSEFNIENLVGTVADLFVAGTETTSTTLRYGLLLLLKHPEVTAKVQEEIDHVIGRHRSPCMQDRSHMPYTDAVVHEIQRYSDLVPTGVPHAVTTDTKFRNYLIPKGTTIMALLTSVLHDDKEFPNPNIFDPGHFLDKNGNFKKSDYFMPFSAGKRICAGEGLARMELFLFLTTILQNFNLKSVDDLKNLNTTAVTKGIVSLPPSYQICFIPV

[24] = target: Cytochrome P450 3A4 (Homo sapiens, UniProt P08684); test: Inhibition of recombinant human CYP3A4; type: ADME
Chain of Cytochrome P450 3A4 (P08684 whole entry): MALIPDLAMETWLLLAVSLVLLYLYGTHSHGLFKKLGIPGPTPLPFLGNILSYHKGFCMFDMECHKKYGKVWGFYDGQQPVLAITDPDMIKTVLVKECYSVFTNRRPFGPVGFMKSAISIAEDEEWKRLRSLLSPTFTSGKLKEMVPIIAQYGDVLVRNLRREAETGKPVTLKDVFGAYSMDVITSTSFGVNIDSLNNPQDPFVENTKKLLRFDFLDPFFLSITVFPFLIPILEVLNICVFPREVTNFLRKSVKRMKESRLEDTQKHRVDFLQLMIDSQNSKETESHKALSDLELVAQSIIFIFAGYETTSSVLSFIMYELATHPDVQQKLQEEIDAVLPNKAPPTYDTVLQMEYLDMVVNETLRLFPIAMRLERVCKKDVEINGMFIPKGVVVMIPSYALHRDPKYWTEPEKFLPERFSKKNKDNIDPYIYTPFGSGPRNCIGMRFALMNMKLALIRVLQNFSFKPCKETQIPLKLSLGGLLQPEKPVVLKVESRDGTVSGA

[25] = Metabolic stability assessed as human UGT-mediated metabolism by measuring half life; type: ADME
[26] = AUC (0 to 24 hrs) in mouse xenografted with human SKOV3 cells assessed in tumor at 20 mg/kg, po qd for 5 days measured upto 24 hrs after dosing; type: ADME, organism-based; design: route oral, dose 20 mg/kg, time 5 day
Summary of the method: (§3)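 nu/nu nude mice carrying SKOV3 tumors grown 2 weeks; dosed QD for 5 days starting day 14. On day 18, tumor sampled at 2, 6 and 24 h for drug level and kynurenine. […] Kyn reduction measured at steady state after the 5th dose, taken as area under the Kyn concentration–time curve 0–24 h versus vehicle control.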

[27] = target: T3, Cytochrome P450 1A2 (Homo sapiens, UniProt P05177); test: Inhibition of recombinant human CYP1A2; type: ADME
T3 sequence (P05177 whole entry): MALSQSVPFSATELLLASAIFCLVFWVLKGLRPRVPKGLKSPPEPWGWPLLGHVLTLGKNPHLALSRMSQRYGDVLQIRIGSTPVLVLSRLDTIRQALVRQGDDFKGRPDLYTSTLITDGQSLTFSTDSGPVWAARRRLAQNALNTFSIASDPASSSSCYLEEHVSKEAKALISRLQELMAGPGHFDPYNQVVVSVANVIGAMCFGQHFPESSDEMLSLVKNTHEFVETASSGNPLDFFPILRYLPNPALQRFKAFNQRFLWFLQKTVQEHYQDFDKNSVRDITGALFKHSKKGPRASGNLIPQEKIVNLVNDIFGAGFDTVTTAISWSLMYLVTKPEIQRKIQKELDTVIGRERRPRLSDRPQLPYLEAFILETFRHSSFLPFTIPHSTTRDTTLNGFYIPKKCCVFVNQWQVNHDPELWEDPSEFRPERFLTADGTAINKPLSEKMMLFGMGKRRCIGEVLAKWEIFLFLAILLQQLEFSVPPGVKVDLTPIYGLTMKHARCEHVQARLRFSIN

[28] = In vivo inhibition of IDO1 in mouse xenografted with human SKOV3 cells assessed as reduction in tumor kynurenine AUEC at 60 mg/kg, po qd for 5 days measured upto 24 hrs after dosing relative to vehicle treated control; type: functional; details: SK-OV-3, po, 120 h, time 5 day; summary of the method: as §3
[29] = in vivo; details: mouse, tumor, po, 60 mg/kg
[30] = Induction of proliferation of human T eff cells by T cell/DC mixed lymphocyte reaction (MLR) assay

T1 sequence (P14902 whole entry): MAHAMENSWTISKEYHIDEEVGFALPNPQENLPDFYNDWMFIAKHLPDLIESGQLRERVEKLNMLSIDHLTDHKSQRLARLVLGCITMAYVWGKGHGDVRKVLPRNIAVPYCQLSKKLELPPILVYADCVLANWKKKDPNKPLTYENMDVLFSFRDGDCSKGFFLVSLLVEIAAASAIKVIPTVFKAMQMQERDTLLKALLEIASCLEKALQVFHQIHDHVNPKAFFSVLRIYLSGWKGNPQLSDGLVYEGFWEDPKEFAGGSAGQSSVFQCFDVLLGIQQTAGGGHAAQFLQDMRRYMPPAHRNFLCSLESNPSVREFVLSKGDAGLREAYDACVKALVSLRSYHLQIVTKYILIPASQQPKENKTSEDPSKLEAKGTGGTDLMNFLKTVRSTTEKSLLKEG

- IC50 [1]: 165 nM
- remaining at 10 min, 0.5 µM [2]: 2%
- remaining at 10 min, 0.5 µM [3]: 18%
- IC50 [4]: 451 nM
- remaining at 10 min, 0.5 µM [5]: 0.4%
Compound: COc1ccc(Nc2nnc([C@H](C)[C@H]3CC[C@@H](c4ccnc5ccc(F)cc54)CC3)o2)cc1

- IC50 [6]: 16 nM
- IC50 [1]: 6 nM
- remaining at 10 min, 0.5 µM [2]: 31%
- remaining at 10 min, 0.5 µM [3]: 66%
- IC50 [4]: 31 nM
- remaining at 10 min, 0.5 µM [5]: 45%
Compound: CCC(Nc1nnc(-c2ccc(OC)cc2)o1)[C@H]1CC[C@@H](c2ccnc3ccc(F)cc32)CC1 (stereo not given in full)

- IC50 [6]: 36 nM
- IC50 [1]: 7 nM
- remaining at 10 min, 0.5 µM [2]: 82%
- remaining at 10 min, 0.5 µM [3]: 84%
- IC50 [4]: 52 nM
- remaining at 10 min, 0.5 µM [5]: 80%
Compound: CCC(c1nc2ccc(Cl)cc2[nH]1)[C@H]1CC[C@H](Oc2ccnc3ccccc23)CC1 (stereo not given in full)

- IC50 [1]: 11 nM
- remaining at 10 min, 0.5 µM [2]: 59%
- remaining at 10 min, 0.5 µM [3]: 58%
- IC50 [4]: 80 nM
- remaining at 10 min, 0.5 µM [5]: 3%
Compound: C[C@@H](c1ncc(-c2ccc(Cl)cc2)[nH]1)[C@H]1CC[C@@H](c2ccnc3ccc(F)cc32)CC1

- IC50 [1]: 3 nM
- remaining at 10 min, 0.5 µM [2]: 17%
- remaining at 10 min, 0.5 µM [3]: 64%
- IC50 [4]: 14 nM
- remaining at 10 min, 0.5 µM [5]: 35%
Compound: COc1ccc(-c2nnc(N[C@H](C)[C@H]3CC[C@@H](c4ccnc5ccc(F)cc54)CC3)o2)cc1

- IC50 [6]: 39 nM
- IC50 [1]: 4 nM
- remaining at 10 min, 0.5 µM [2]: 22%
- remaining at 10 min, 0.5 µM [3]: 67%
- IC50 [4]: 36 nM
- remaining at 10 min, 0.5 µM [5]: 17%
Compound: C[C@@H](c1nc2ncc(Cl)cc2[nH]1)[C@H]1CC[C@@H](c2ccnc3ccc(F)cc32)CC1

- IC50 [6]: 96 nM
- IC50 [1]: 13 nM
- remaining at 10 min, 0.5 µM [2]: 41%
- remaining at 10 min, 0.5 µM [3]: 60%
- IC50 [4]: 57 nM
- remaining at 10 min, 0.5 µM [5]: 53%
Compound: CCOCC(Nc1nnc(-c2ccc(OC)cc2)o1)[C@H]1CC[C@@H](c2ccnc3ccc(C(F)(F)F)cc32)CC1 (stereo not given in full)

- half-life [7]: 0.283 h
- Papp [8]: 263 ×10⁻⁶ cm/s
- half-life [9]: 0.683 h
- IC50 [6]: 21 nM
- half-life [10]: 0.9 h
- IC50 [11]: 242 nM
- IC50 [1]: 2 nM
- Papp B→A [12]: 6.6 ×10⁻⁶ cm/s
- remaining at 10 min, 0.5 µM [2]: 57%
- half-life [13]: 1.78 h
- half-life [14]: 1 h
- half-life [15]: > 2 h
- half-life [16]: 0.35 h
- half-life [17]: 1.75 h
- Papp A→B [18]: 11.3 ×10⁻⁶ cm/s
- IC50 [19]: 1130 nM
- IC50 [20]: 4280 nM
- half-life [21]: > 2 h
- Papp [22]: 238 ×10⁻⁶ cm/s
- remaining at 10 min, 0.5 µM [3]: 81%
- IC50 [23]: 1470 nM
- IC50 [24]: 1930 nM
- half-life [25]: 1.58 h
- IC50 [4]: 3 nM
- AUC at 120 h [26]: 43.6 µM·h
- remaining at 10 min, 0.5 µM [5]: 81%
- IC50 [27]: 2550 nM
Compound: CCC(c1nc2ncc(Cl)cc2[nH]1)[C@H]1CC[C@@H](c2ccnc3ccc(C(F)(F)F)cc32)CC1 (stereo not given in full)

- AUC at 120 h [29]: 34.9 µM·h
- remaining at 10 min, 0.5 µM [5]: 86%
Compound: C[C@@H](C(=O)Nc1ccc(Cl)cc1)[C@H]1CC[C@@H](c2ccnc3ccc(F)cc32)CC1
- inhibition in vivo at 60 mg/kg [28]: 61%
- EC50 [30]: 2 nM
